Reference: ChEMBL document CHEMBL3244005, “Troponoids. 3. Synthesis and antiallergy activity of N-troponyloxamic acid esters” (J Med Chem, 1979)

Key:
Rattus norvegicus [1] = experiment: Antiallergic activity in Sprague-Dawley CD rat assessed as inhibition of passive anaphylaxis-induced hind paw edema at 100 mg/kg, po relative to control; assay type: functional; conditions: Rattus norvegicus, Sprague-Dawley CD, po
Summary of the method: (§1)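 Passive anaphylaxis (reaginic antibody) induced in rat hind paw: serum with reaginic antibody injected into left hind paw; antigen given intravenously 24 h later. Paw volume measured by mercury displacement; activity read as inhibition of paw edema versus controls. Test compounds given ip or po. Inhibition of 35% or more considered significant by Student's t test (p < 0.05).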

Rattus norvegicus [2] = experiment: Antiallergic activity in Sprague-Dawley CD rat assessed as inhibition of passive anaphylaxis-induced hind paw edema at 3 mg/kg, po relative to control; assay type: functional; conditions: Rattus norvegicus, Sprague-Dawley CD, po; summary of the method: as §1
Rattus norvegicus [3] = experiment: Antiallergic activity in Sprague-Dawley CD rat assessed as inhibition of passive anaphylaxis-induced hind paw edema at 10 mg/kg, ip relative to control; assay type: functional; conditions: Rattus norvegicus, Sprague-Dawley CD, ip, route intraperitoneal; summary of the method: as §1
Rattus norvegicus [4] = experiment: Antiallergic activity in Sprague-Dawley CD rat assessed as inhibition of passive anaphylaxis-induced hind paw edema at 1 mg/kg, ip relative to control; assay type: functional; conditions: route intraperitoneal; summary of the method: as §1
Cavia porcellus [5] = species: Cavia porcellus; experiment: Stimulation of guinea pig lung adenylate cyclase activity at 1 x 10^-4 M after 15 mins relative to control
[6] = Inhibition of guinea pig lung PDE assessed as cyclic AMP level; design: species or system Cavia porcellus
Summary of the method: (§2)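 PDE from beef heart or guinea pig lung assayed by earlier-described methods; protein measured by Lowry method. IC50 taken from a plot of percent inhibition vs log inhibitor concentration, as the concentration giving 50% reduction in reaction velocity relative to uninhibited controls.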

Rattus norvegicus [7] = experiment: Antiallergic activity in Sprague-Dawley CD rat assessed as inhibition of passive anaphylaxis-induced hind paw edema at 3 mg/kg, ip relative to control; assay type: functional; design: Activity: scale not given: the % may be the effect or the level left; conditions: route intraperitoneal; for inhibition in vivo at 3 mg/kg: Rattus norvegicus, Sprague-Dawley CD, ip; summary of the method: as §1
Rattus norvegicus [8] = experiment: Drug metabolism in po dosed Sprague-Dawley CD rat passive anaphylaxis model assessed as 2-aminotropone level; assay type: ADME, organism-based; conditions: in vivo
Rattus norvegicus [9] = experiment: Antiallergic activity in Sprague-Dawley CD rat passive anaphylaxis model assessed as hind paw edema volume at 1 mg/kg, ip relative to control; assay type: functional; conditions: route intraperitoneal; summary of the method: as §1
Rattus norvegicus [10] = experiment: Antiallergic activity in Sprague-Dawley CD rat passive anaphylaxis model assessed as hind paw edema volume at 3 mg/kg, po relative to control; assay type: functional; summary of the method: as §1
Serum [11] = experiment: Drug metabolism in serum of Sprague-Dawley CD rat passive anaphylaxis model assessed as 2-[(Carboxycarbonyl)amino]-2,4,6-cycloheptatrien-l-one level at 0.23 mmol/kg, iv; assay type: ADME, cell-free
Summary of the method: (§3)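 Rats given an iv bolus of 0.23 mmol/kg. Serum separated by centrifugation and stored frozen. Drug-derived material in serum quantified over time by UV measurement of 2-aminotropone. For 14C-labelled ester (label in ethyl group or oxalyl carbonyls), radioactivity counted in 0.2 mL serum after tissue-solubiliser digestion and scintillation fluid addition.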

Rattus norvegicus [12] = experiment: Antiallergic activity in Sprague-Dawley CD rat assessed as inhibition of passive anaphylaxis-induced hind paw edema at 10 mg/kg, po relative to control; assay type: functional; conditions: for inhibition in vivo at 10 mg/kg: Rattus norvegicus, Sprague-Dawley CD, po; summary of the method: as §1
Blood = experiment: Drug metabolism in blood of Sprague-Dawley CD rat passive anaphylaxis model at 0.23 mmol/kg, iv; assay type: ADME, tissue-based; summary of the method: as §3
Rattus norvegicus [13] = experiment: Antiallergic activity in Sprague-Dawley CD rat passive anaphylaxis model assessed as hind paw edema volume at 10 mg/kg, po relative to control; assay type: functional; summary of the method: as §1
Serum [14] = experiment: Drug metabolism in serum of Sprague-Dawley CD rat passive anaphylaxis model assessed as 2-aminotropone level at 0.23 mmol/kg, iv; assay type: ADME, cell-free; summary of the method: as §3
Rattus norvegicus [15] = experiment: Antiallergic activity in Sprague-Dawley CD rat assessed as inhibition of passive anaphylaxis-induced hind paw edema at 30 mg/kg, ip relative to control; assay type: functional; conditions: Rattus norvegicus, Sprague-Dawley CD, ip, route intraperitoneal; summary of the method: as §1
[16] = Inhibition of beef heart PDE assessed as cyclic AMP level; design: species or system Bos taurus; summary of the method: as §2
Rattus norvegicus [17] = experiment: Antiallergic activity in Sprague-Dawley CD rat passive anaphylaxis model assessed as hind paw edema volume at 3 mg/kg, ip relative to control; assay type: functional; conditions: route intraperitoneal; summary of the method: as §1
Rattus norvegicus [18] = experiment: Antiallergic activity in Sprague-Dawley CD rat passive anaphylaxis model assessed as hind paw edema volume at 10 mg/kg, ip relative to control; assay type: functional; conditions: route intraperitoneal; summary of the method: as §1
Cavia porcellus [19] = species: Cavia porcellus; experiment: Stimulation of guinea pig lung adenylate cyclase activity at 1 x 10^-5 M after 15 mins relative to control
Serum [20] = experiment: Drug metabolism in serum of Sprague-Dawley CD rat passive anaphylaxis model at 0.23 mmol/kg, iv; assay type: ADME, cell-free; summary of the method: as §3
Rattus norvegicus [21] = experiment: Antiallergic activity in Sprague-Dawley CD rat assessed as inhibition of passive anaphylaxis-induced hind paw edema at 30 mg/kg, po relative to control; assay type: functional; conditions: for inhibition in vivo at 30 mg/kg: Rattus norvegicus, Sprague-Dawley CD, po; summary of the method: as §1
Rattus norvegicus [22] = experiment: Antiallergic activity in Sprague-Dawley CD rat passive anaphylaxis model assessed as hind paw edema volume at 30 mg/kg, po relative to control; assay type: functional; summary of the method: as §1

Row | Structure (SMILES) | inhibition in vivo at 100 mg/kg (Rattus norvegicus [1]) [%] | inhibition in vivo at 10 mg/kg (Rattus norvegicus [3]) [%] | inhibition in vivo at 30 mg/kg (Rattus norvegicus [15]) [%] | inhibition in vivo at 30 mg/kg (Rattus norvegicus [21]) [%] | also measured
1 | CCOC(=O)C(=O)Nc1cccccc1=O | 91 | 80 | 84 | 79 | inhibition in vivo at 3 mg/kg (Rattus norvegicus [2]): 50%; inhibition in vivo at 1 mg/kg (Rattus norvegicus [4]): 16%; Activity (Cavia porcellus [5]): 7%; IC50 [6]: 1.94 mM; inhibition in vivo at 3 mg/kg (Rattus norvegicus [7]): 62%; Drug metabolism (Rattus norvegicus [8]): metabolite_detected; Activity (Rattus norvegicus [9]): 0.95 mL; Activity (Rattus norvegicus [10]): 0.47 mL; Drug metabolism (Serum [11]): metabolite_detected; inhibition in vivo at 10 mg/kg (Rattus norvegicus [12]): 75%; Drug metabolism (Blood): metabolite_detected; Activity (Rattus norvegicus [13]): 0.24 mL; Drug metabolism (Serum [14]): metabolite_notdetected; IC50 [16]: 1.51 mM; Activity (Rattus norvegicus [17]): 0.41 mL; Activity (Rattus norvegicus [18]): 0.22 mL; Activity (Cavia porcellus [19]): 0%; Drug metabolism (Serum [20]): metabolite_detected; Activity (Rattus norvegicus [22]): 0.17 mL
2 | CCOC(=O)COC(=O)C(=O)Nc1cccccc1=O | 64 | 69 | – | 31 | –
3 | Nc1cccccc1=O | – | – | – | – | Drug metabolism (Serum [20]): metabolite_detected
4 | CCOC(=O)C(=O)Nc1ccccc(C)c1=O | 34 | 40 | 60 | 6 | –
5 | COc1cccc2c(=O)c(CO)coc12 | 83 | 70 | 98 | 53 | inhibition in vivo at 3 mg/kg (Rattus norvegicus [2]): 15%; inhibition in vivo at 1 mg/kg (Rattus norvegicus [4]): 14%; inhibition in vivo at 3 mg/kg (Rattus norvegicus [7]): 39%; Activity (Rattus norvegicus [9]): 1 mL; Activity (Rattus norvegicus [10]): 1.13 mL; inhibition in vivo at 10 mg/kg (Rattus norvegicus [12]): 44%; Activity (Rattus norvegicus [13]): 0.74 mL; Activity (Rattus norvegicus [17]): 0.68 mL; Activity (Rattus norvegicus [18]): 0.32 mL; Activity (Rattus norvegicus [22]): 0.63 mL
6 | CCOC(=O)C(=O)Nc1ccccc(Oc2ccccc2)c1=O | 9 | – | 16 | – | –
7 | CCOC(=O)C(=O)Nc1ccc(NC(=O)C(=O)OCC)c(=O)cc1 | 76 | 93 | 84 | 61 | –
8 | O=C(O)C(=O)Nc1cccccc1=O [listing 1 of 2 here] | 62 | 89 | 77 | – | Activity (Rattus norvegicus [7]): 35%; Drug metabolism (Rattus norvegicus [8]): metabolite_detected; inhibition (INH) (Rattus norvegicus [12]): 38%; Activity (Rattus norvegicus [13]): 1.11 mL; IC50 [16]: 4.33 mM; Activity (Rattus norvegicus [17]): 0.75 mL; Activity (Rattus norvegicus [18]): 0.12 mL; inhibition (INH) (Rattus norvegicus [21]): 38%; Activity (Rattus norvegicus [22]): 0.88 mL
9 | Cn1c(=O)c2nc[nH]c2n(C)c1=O [THEOPHYLLINE] | – | – | – | – | IC50 [6]: 1.47 mM; IC50 [16]: 0.515 mM
10 | CCOC(=O)C(=O)Nc1ccccc(O)c1=O | 0 | 5 | 61 | – | –
11 | CC(C)(C)OC(=O)C(=O)Nc1cccccc1=O | 82 | – | 79 | 47 | –
12 | O=C(O)COC(=O)C(=O)Nc1cccccc1=O | 50 | 66 | 93 | 45 | –
13 | CCOC(=O)C(=O)Nc1c(Oc2ccccc2)ccccc1=O | 20 | – | 0 | – | –
14 | CCOC(=O)C(=O)Nc1cc(OC)cccc1=O | 53 | – | 8 | 31 | –
15 | CNC[C@H](O)c1ccc(O)c(O)c1 | – | – | – | – | Activity (Cavia porcellus [5]): 84%
16 | O=C(O)C(=O)Nc1cccccc1=O [listing 2 of 2 here] | – | – | – | – | Activity (Cavia porcellus [5]): 2%
17 | CCOC(=O)C(=O)Nc1ccccc(OC)c1=O | 56 | 24 | 52 | 59 | –
